For series [1], the target named is Serine/threonine-protein kinase PknG (Mycobacterium tuberculosis) (UniProt P9WI73). The series is described as follows: Inhibition of Mycobacterium tuberculosis recombinant PKnG expressed in Escherichia coli BL21 (DE3) cells using myelin basic protein substrate at 100 uM by luciferase activity based ADP-Glo-luminescent kinase assay. An outline of the steps:
(§1)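 6-His-PknG from M. tuberculosis genomic DNA cloned into pTriEx4, expressed in E. coli with 0.8 mM IPTG 4 h at 37 °C, purified by Ni2+-NTA then size exclusion. Compounds dissolved in DMSO; assayed with myelin basic protein substrate; ADP formed measured by ADP-Glo luminescence; AX20017 positive control; dose-response series.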

Series [2] has the same target. The series is described as follows: Inhibition of Mycobacterium tuberculosis recombinant PKnG expressed in Escherichia coli BL21 (DE3) cells using myelin basic protein substrate at 12.5 uM by luciferase activity based ADP-Glo-luminescent kinase assay. The essentials: as §1
In general terms: ADP-Glo first removes unused ATP, then detects ADP through luciferase.

Series [3] deals with Mycobacterium tuberculosis. The series is described as follows: Growth inhibition of Mycobacterium tuberculosis H37Rv. Format: functional.
Series [4] deals with Serine/threonine-protein kinase PknG (Mycobacterium tuberculosis) (UniProt P9WI73). Description: Inhibition of Mycobacterium tuberculosis recombinant PKnG expressed in Escherichia coli BL21 (DE3) cells using myelin basic protein substrate at 50 uM by luciferase activity based ADP-Glo-luminescent kinase assay. The essentials: as §1
Sequence of Serine/threonine-protein kinase PknG (Mycobacterium tuberculosis) (P9WI73 whole entry): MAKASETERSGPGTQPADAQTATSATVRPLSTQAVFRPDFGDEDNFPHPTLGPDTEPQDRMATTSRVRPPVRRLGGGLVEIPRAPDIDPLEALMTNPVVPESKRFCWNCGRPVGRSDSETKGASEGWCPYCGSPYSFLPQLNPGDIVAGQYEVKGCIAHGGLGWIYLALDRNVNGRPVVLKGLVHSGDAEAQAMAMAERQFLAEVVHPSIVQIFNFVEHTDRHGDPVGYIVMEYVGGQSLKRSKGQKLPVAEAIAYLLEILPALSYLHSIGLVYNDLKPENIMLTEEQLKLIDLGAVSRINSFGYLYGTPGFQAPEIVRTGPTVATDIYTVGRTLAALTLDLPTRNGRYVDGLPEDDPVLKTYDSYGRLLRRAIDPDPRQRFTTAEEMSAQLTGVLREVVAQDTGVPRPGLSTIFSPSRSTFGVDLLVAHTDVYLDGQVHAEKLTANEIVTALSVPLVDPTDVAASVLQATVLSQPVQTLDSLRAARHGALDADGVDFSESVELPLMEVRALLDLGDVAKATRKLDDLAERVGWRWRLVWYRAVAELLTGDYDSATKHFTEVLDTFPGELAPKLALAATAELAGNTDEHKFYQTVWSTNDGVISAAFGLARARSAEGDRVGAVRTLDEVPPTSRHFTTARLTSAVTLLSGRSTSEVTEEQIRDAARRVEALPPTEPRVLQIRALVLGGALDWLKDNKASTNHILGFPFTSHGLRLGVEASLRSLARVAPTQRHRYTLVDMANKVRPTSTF
The target is the same in series [5]. The series is described as follows: Inhibition of Mycobacterium tuberculosis recombinant PKnG expressed in Escherichia coli BL21 (DE3) cells using myelin basic protein substrate at 25 uM by luciferase activity based ADP-Glo-luminescent kinase assay. The essentials: as §1
For series [6] the target is unchanged. Description: Inhibition of Mycobacterium tuberculosis recombinant PKnG expressed in Escherichia coli BL21 (DE3) cells using myelin basic protein substrate at 6.25 uM by luciferase activity based ADP-Glo-luminescent kinase assay. The essentials: as §1
Series [7] shares this target. The series is described as follows: Inhibition of Mycobacterium tuberculosis recombinant PKnG expressed in Escherichia coli BL21 (DE3) cells using myelin basic protein substrate at 3.125 uM by luciferase activity based ADP-Glo-luminescent kinase assay. The essentials: as §1
The subject of series [8] is Mycolicibacterium aurum. Description: Inhibition of FAS2 in recombinant Mycobacterium aurum expressing Mycobacterium tuberculosis H37Rv kas operon in fusion Escherichia coli lacZ gene assessed as increase in beta-galactosidase activity at 50 uM incubated for 12 hrs by lacZ reporter gene assay. An outline of the steps:
(§2)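 Cells washed, sonicated in PBS pH 7.2; equal Bradford-quantified protein incubated with ONPG (4 mg/ml) 30 min at 37 °C, stopped with Na2CO3, read at 410 nm. Triplicates, experiment repeated twice; isoniazid positive control.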
A general note: A reporter such as luciferase makes a cellular process visible.

The test system of series [9] is Mycolicibacterium aurum. The series is described as follows: Inhibition of FAS2 in recombinant Mycobacterium aurum expressing Mycobacterium tuberculosis H37Rv kas operon in fusion Escherichia coli lacZ gene assessed as increase in beta-galactosidase activity at 100 uM incubated for 12 hrs by lacZ reporter gene assay. An outline of the steps:
as §2

For series [10], the system named is Mycolicibacterium aurum. Description: Inhibition of FAS2 in recombinant Mycobacterium aurum expressing hsp60 promoter in fusion Escherichia coli lacZ gene assessed as increase in beta-galactosidase activity at 50 uM incubated for 12 hrs by lacZ reporter gene assay.
Series [11] has as its system Mycolicibacterium aurum. The series is described as follows: Inhibition of FAS2 in recombinant Mycobacterium aurum expressing hsp60 promoter in fusion Escherichia coli lacZ gene assessed as increase in beta-galactosidase activity at 100 uM incubated for 12 hrs by lacZ reporter gene assay.
Series [12] concerns Mycolicibacterium aurum. The series is described as follows: Growth inhibition of Mycobacterium aurum expressing Mycobacterium tuberculosis H37Rv kas operon in fusion Escherichia coli lacZ gene at 50 uM incubated for 12 hrs. The series is classed as functional. The following applies: read-out: GI.
The test system of series [13] is Mycolicibacterium aurum. The series is described as follows: Growth inhibition of Mycobacterium aurum expressing Mycobacterium tuberculosis H37Rv kas operon in fusion Escherichia coli lacZ gene at 100 uM incubated for 12 hrs. The series is classed as functional. The following applies: read-out: GI.
A short description of series [14]: Toxicity against macrophages incubated for 48 hrs by resazurin dye reduction assay. Format: cell-based, Macrophage. The essentials:
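Macrophages from subconfluent monolayers seeded ~1 × 10^6 cells/well in RPMI-1640; compounds 100 to 12.5 µM, 48 h at 37 °C, 5% CO2; resazurin added for 4 h, fluorescence 535/590 nm read against untreated wells as % viability; CC50 taken from viability-versus-concentration plot; triplicates.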

≈ marks a conversion by molar mass, not a printed value. Calls of active or inactive are those of the source. The rule behind the calls is not given here.

By inhibition is commonly meant how much of the control response was suppressed. As a reminder, the MIC is the lowest concentration found to suppress growth. Low values mean a more susceptible organism, high ones a less susceptible organism. Turning to `CCCCCCn1cc(COc2ccc(-c3cc(-c4ccccc4)nc(N)n3)c(O)c2)nn1`, the inhibition amounted to 23% in series [1]; 0% in series [2]; 13% in series [4]; 0% in series [5]; 0% in [6]; 0% in series [7]. Besides, the MIC in series [3] was 50 µg/mL (≈ 112 µM).

In general, CC50 refers to the concentration that lowers cell viability or growth by half. For `O=C(/C=C/c1ccccc1)c1ccc(OCc2cn(Cc3ccc(Br)cc3)nn2)cc1O`, the inhibition entry with Mycolicibacterium aurum [8] and with Mycolicibacterium aurum [9] was “Active” in each case. Also, the inhibition entry in the series on Mycolicibacterium aurum [10] and in the series on Mycolicibacterium aurum [11] was “inactive” throughout. For the same molecule, in the series on Mycolicibacterium aurum [12], the inhibition of growth at 50 µM came out at 53.8%. The inhibition of growth at 100 µM with Mycolicibacterium aurum [13] is 85.3%. For the same molecule, in [14], the half-maximal cytotoxic concentration (CC50) at 48 h came out at 71.7 µM.

Source of the values: ChEMBL document CHEMBL2069213, “Synthesis and evaluation of small libraries of triazolylmethoxy chalcones, flavanones and 2-aminopyrimidines as inhibitors of mycobacterial FAS-II and PknG” (Bioorg Med Chem, 2012).
